Laboratory results as given in ChEMBL document CHEMBL5505959, “Identification of 4-amino-2-Pyridones as new potent PCSK9 inhibitors: From phenotypic hit discovery to in vivo tolerability” (Eur J Med Chem, 2024).
The source made the active and inactive calls. No cut-off for these calls is given here.

Assays:
[1] = Toxicity in C57BL/6 mouse assessed as tremor at 40 mg/kg, sc measured after 7 days; format: organism-based; details: in vivo, 168 h, time 7 day
How it was run: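 General health of subcutaneously dosed C57BL/6J mice (40 mg/kg daily, Transcutol, seven days) was tracked with a modified SHIRPA screen covering phenotype, sensory and neuropsychiatric functions. Body weight was recorded daily as % change from the day −3 to −1 baseline.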

[2] = Toxicity in C57BL/6 mouse assessed as effect on plasma total cholesterol level at 40 mg/kg, sc measured after 7 days by biochemical assay; details: in vivo, 168 h
[3] = Toxicity in C57BL/6 mouse assessed as effect on body weight at 40 mg/kg, sc measured after 7 days; format: organism-based; details: in vivo, 168 h, time 7 day
How it was run: (§1)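 Male C57BL/6J mice, three months old, 26–30 g (n = 5–6/group), received daily sc injections of 40 mg/kg in Transcutol, 50 µl, for seven days. Controls were vehicle and SBC-115076 4 mg/kg. Readouts were daily body weight, open-field locomotion and modified SHIRPA, and gross organ inspection. Liver H&E cryosections were scored by two operators; plasma cholesterol by colorimetric assay, PCSK9 by ELISA.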

[4] = Toxicity in C57BL/6 mouse assessed as effect on liver at 40 mg/kg, sc measured after 7 days by H and E staining based analysis; format: organism-based; details: in vivo, 168 h, time 7 day; how it was run: as §1
[5] = Toxicity in C57BL/6 mouse assessed as effect on gut at 40 mg/kg, sc measured after 7 days by macroscopic analysis; details: in vivo, 168 h
[6] = Toxicity in C57BL/6 mouse assessed as effect on urination at 40 mg/kg, sc measured after 7 days; format: organism-based; details: in vivo, 168 h, time 7 day; how it was run: as §1
[7] = Toxicity in C57BL/6 mouse assessed as abnormal secretion at 40 mg/kg, sc measured after 7 days; format: organism-based; details: in vivo, 168 h, time 7 day; how it was run: as §1
[8] = Toxicity in C57BL/6 mouse assessed as defecations at 40 mg/kg, sc measured after 7 days; format: organism-based; details: in vivo, 168 h, time 7 day; how it was run: as §1
[9] = Toxicity in C57BL/6 mouse assessed as cellular necrosis at 40 mg/kg, sc measured after 7 days by histopathological analysis; format: organism-based; details: in vivo, 168 h, time 7 day; how it was run: as §1
[10] = Toxicity in C57BL/6 mouse assessed as spontaneous locomotor activity at 40 mg/kg, sc measured after 7 days; format: organism-based; details: in vivo, 168 h, time 7 day
How it was run: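 Open-field test in male C57BL/6J mice: 10 min free exploration of a 50 × 50 × 40 cm wooden chamber, with distance and speed tracked automatically. Basal sessions were run before dosing, then testing continued across daily 50 µl subcutaneous injections (40 mg/kg, Transcutol vehicle). Distance, mean speed and % time in corners and arena were recorded as part of a modified SHIRPA screen.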

HepG2 [11] = test: Downregulation of proPCSK9 level in human HepG2 cells by Western blot analysis; format: functional, cell-based
How it was run: (§2)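 HepG2 cells were treated overnight or for 24 h, alone or with simvastatin 40 μM. Lysates (1 % NP-40, 150 mM NaCl, 50 mM Tris-HCl pH 7.5) were loaded at 25 µg protein on 4–20 % SDS-PAGE. Blots were probed for proPCSK9, mature PCSK9 and LDLR, and densitometry was normalized to β-actin or GAPDH. Mean ± SD of three independent experiments.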

[12] = Downregulation of PCSK9 mRNA level in human HepG2 cells at 5 uM by qRT-PCR analysis relative to control; format: functional
How it was run: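 Total RNA was taken from treated HepG2 cells for RT-qPCR of PCSK9, FAS and HMG-CoA reductase. Cycling was 50 °C 10 min, 95 °C 2 min, then 40 cycles of 95 °C 5 s and 60 °C 10 s. Relative quantification used ΔΔCt against 18S, corrected for primer efficiency. Mean ± SD of three independent experiments.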

HepG2 [13] = test: Cytotoxicity against human HepG2 cells assessed as reduction in cell viability at 5 uM measured after 24 hrs by SRB assay relative to control; format: functional
How it was run: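 HepG2 seeded 8000 cells/well in complete MEM; next day medium replaced with 0.4 % FBS medium containing compound or DMSO control. Viability was read by sulforhodamine B assay after 24 h, with absorbance at 570 nm. Dose-response series used 6.25, 12.5, 25, 50 or 100 μM; newer analogues were tested at a fixed 5 μM. Data are mean ± SD of three independent experiments.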

[14] = Toxicity in C57BL/6 mouse assessed as abnormal arrangements of hepatocyte at 40 mg/kg, sc measured after 7 days by histopathological analysis; format: organism-based; details: hepatocytes, 168 h, time 7 day; how it was run: as §1
[15] = Toxicity in C57BL/6 mouse assessed as effect on kidney at 40 mg/kg, sc measured after 7 days by H and E staining based analysis; format: organism-based; details: in vivo, 168 h, time 7 day
[16] = Toxicity in C57BL/6 mouse assessed as inflammatory cells infiltration at 40 mg/kg, sc measured after 7 days by histopathological analysis; format: organism-based; details: in vivo, 168 h, time 7 day
How it was run: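 Male C57BL/6J mice, 3 months old, 26–30 g, given 40 mg/kg subcutaneously in 100 % Transcutol (vehicle group) for seven days. Killed 6 h after the last injection. Liver fixed in 4 % PFA, cryoprotected in 20 % sucrose and cut into 7 µm cryosections. Sections stained with hematoxylin/eosin and scored by two operators for hepatocyte arrangement, inflammatory infiltration and necrosis.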

HepG2 [17] = test: Upregulation of LDLR/PCSK9 in human HepG2 cells at 2.5 to 5 uM in presence of simvastatin by Western blot analysis; format: functional, cell-based; details: dose 2.5-5 µM
How it was run: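 HepG2 cells grown in MEM with 10 % FBS. Incubated overnight with test compound with or without simvastatin 40 μM (simvastatin dissolved in 0.1 M NaOH, pH 7.4). Lysates in 1 % NP-40 buffer; 25 µg protein run on 4–20 % SDS-PAGE. Immunoblotted for PCSK9 and LDLR, normalized to GAPDH by densitometry. Mean ± SD of three experiments, one-way ANOVA.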

[18] = Inhibition of PCSK9 expression in human HepG2 cells at 5 to 10 uM by ELISA method relative to control; format: functional; details: dose 5-10 µM
How it was run: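 Secreted PCSK9 was measured in HepG2 conditioned media with a human PCSK9 DuoSet sandwich ELISA. Media were centrifuged at 15000 rpm for 10 min and diluted before reading absorbance at 450 nm. Values were normalized to HepG2 total protein content. Mean ± SD of three independent experiments.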

HepG2 [19] = test: Induction of LDLR expression in human HepG2 cells by Western blot analysis; format: functional, cell-based; how it was run: as §2
[20] = Toxicity in C57BL/6 mouse assessed as effect on brain at 40 mg/kg, sc measured after 7 days by H and E staining based analysis; format: organism-based; details: in vivo, 168 h, time 7 day
HepG2 [21] = test: Downregulation of PCSK9 protein level in human HepG2 cells at 2.5 uM by Western blot analysis; format: functional, cell-based; how it was run: as §2
[22] = Toxicity in C57BL/6 mouse assessed as reduction in ALT plasma level at 40 mg/kg, sc measured after 7 days by ELISA method; format: organism-based; details: in vivo, 168 h, time 7 day
How it was run: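 Male C57BL/6J mice, 3 months old, dosed subcutaneously at 40 mg/kg daily for seven days in Transcutol. Killed under isoflurane 6 h after the final dose. Retro-orbital blood taken into EDTA and spun at 3000 rpm, 4 °C, 10 min. Plasma ALT measured by ELISA kit. Mean ± SEM, n = 5–6 per group.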

[23] = Toxicity in C57BL/6 mouse assessed as effect on spleen at 40 mg/kg, sc measured after 7 days by H and E staining based analysis; format: organism-based; details: in vivo, 168 h, time 7 day
HepG2 [24] = test: Downregulation of mature PCSK9 level in human HepG2 cells by Western blot analysis; format: functional, cell-based; how it was run: as §2
[25] = Toxicity in C57BL/6 mouse assessed as changes in fur sheen at 40 mg/kg, sc measured after 7 days; format: organism-based; details: in vivo, 168 h, time 7 day; how it was run: as §1
[26] = Toxicity in C57BL/6 mouse assessed as drug tolerance at 40 mg/kg, sc measured after 7 days; format: organism-based; details: in vivo, 168 h, time 7 day; how it was run: as §1
HepG2 [27] = test: Inhibition of simvastatin induced PCSK9 level in human HepG2 cells at 2.5 to 5 uM by Western blot analysis; format: functional, cell-based; details: dose 2.5-5 µM; how it was run: as §2

## Cc1cc(NCc2ccc(C(F)(F)F)cc2)cc(=O)n1Cc1ccc(C(F)(F)F)cc1
[1]
  Activity: Non-Toxic
[2]
  Activity: Non-Toxic
[3]
  Activity: Non-Toxic
[4]
  Activity: Non-Toxic
[5]
  Activity: Non-Toxic
[6]
  Activity: Non-Toxic
[7]
  Activity: Non-Toxic
[8]
  Activity: Non-Toxic
[9]
  Activity: Non-Toxic
[10]
  Activity: Non-Toxic
HepG2 [11]
  Activity: Active
[12]
  Activity: 100%
HepG2 [13]
  Activity: >95%
[14]
  Activity: Non-Toxic
[15]
  Activity: Non-Toxic
[16]
  Activity: Non-Toxic
HepG2 [17]
  Activity: Active
[18]
  inhibition (INH): 100%
HepG2 [19]
  Activity: Active
[20]
  Activity: Non-Toxic
HepG2 [21]
  Activity: Active
[22]
  Activity: Non-Toxic
[23]
  Activity: Non-Toxic
HepG2 [24]
  Activity: Active
[25]
  Activity: Non-Toxic
[26]
  Activity: Non-Toxic
HepG2 [27]
  inhibition: Active
